Results from ChEMBL document CHEMBL4014339, “Discovery of 1,4-Benzodiazepine-2,5-dione (BZD) Derivatives as Dual Nucleotide Binding Oligomerization Domain Containing 1/2 (NOD1/NOD2) Antagonists Sensitizing Paclitaxel (PTX) To Suppress Lewis Lung Carcinoma (LLC) Growth in Vivo” (J Med Chem, 2017).
Active and inactive are the calls of the source. The rule behind the calls is not given here.

Key:
[1] = test system: Lewis lung carcinoma cell line; test: Antitumor activity against mouse LLC cells implanted in C57BL/6 mouse assessed as tumor weight inhibition at 12 mg/kg, iv administered every 4 days measured 11 days after tumor implantation; format: functional, organism-based
[2] = target: T1, Nucleotide-binding oligomerization domain-containing protein 1 (Homo sapiens) (UniProt Q9Y239); test: Antagonist activity at human NOD1 expressed in HEK-Blue cells assessed as inhibition of C12-iE-DAP-stimulated cell activation at 10 uM preincubated for 3 hrs followed by C12-iE-DAP addition measured after 20 hrs by SEAP reporter gene assay; format: cell-based
T1 sequence (whole entry): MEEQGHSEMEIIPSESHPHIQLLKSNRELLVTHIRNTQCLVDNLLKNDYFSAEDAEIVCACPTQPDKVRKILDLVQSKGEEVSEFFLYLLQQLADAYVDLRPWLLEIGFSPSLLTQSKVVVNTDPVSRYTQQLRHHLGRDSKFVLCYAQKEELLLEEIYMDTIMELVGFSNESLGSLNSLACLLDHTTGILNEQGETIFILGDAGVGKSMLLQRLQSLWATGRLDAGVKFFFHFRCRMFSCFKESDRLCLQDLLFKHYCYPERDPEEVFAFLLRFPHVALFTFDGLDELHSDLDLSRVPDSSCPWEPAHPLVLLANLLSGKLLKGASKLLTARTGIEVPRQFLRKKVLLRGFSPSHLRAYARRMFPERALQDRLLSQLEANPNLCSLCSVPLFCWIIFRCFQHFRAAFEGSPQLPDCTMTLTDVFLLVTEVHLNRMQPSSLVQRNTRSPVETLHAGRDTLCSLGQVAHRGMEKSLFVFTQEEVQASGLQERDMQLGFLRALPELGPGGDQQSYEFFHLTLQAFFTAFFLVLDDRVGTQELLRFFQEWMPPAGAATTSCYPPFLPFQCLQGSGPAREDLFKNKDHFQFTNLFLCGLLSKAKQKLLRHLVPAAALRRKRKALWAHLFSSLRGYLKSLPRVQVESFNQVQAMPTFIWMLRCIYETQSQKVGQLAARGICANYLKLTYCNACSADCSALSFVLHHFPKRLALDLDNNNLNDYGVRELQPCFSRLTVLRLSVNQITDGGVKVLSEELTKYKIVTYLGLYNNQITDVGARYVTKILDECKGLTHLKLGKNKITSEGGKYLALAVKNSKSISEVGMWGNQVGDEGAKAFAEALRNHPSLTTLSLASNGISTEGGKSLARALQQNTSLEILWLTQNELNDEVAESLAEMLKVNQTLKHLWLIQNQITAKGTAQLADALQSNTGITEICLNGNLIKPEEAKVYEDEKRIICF
Summary of the method: (§1)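 HEK-Blue hNOD1 or hNOD2 cells preincubated with compound 3 h, then stimulated 20 h with C12-iE-DAP 50 ng/mL (NOD1) or MDP 100 ng/mL (NOD2); SEAP in supernatant quantified. Primary screen at 10 μM, hits repeated in triplicate; IC50 from dose-response, mean ± SD (n = 3), only for compounds reaching ≥50% inhibition at the screening concentration.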

[3] = Cytotoxicity against HEK-Blue cells by SRB assay; format: cell-based; conditions: human
[4] = target: T2, Nucleotide-binding oligomerization domain-containing protein 2 (Homo sapiens, UniProt Q9HC29); test: Antagonist activity at human NOD2 expressed in HEK-Blue cells assessed as inhibition of MDP-stimulated cell activation at 10 uM preincubated for 3 hrs followed by MDP addition measured after 20 hrs by SEAP reporter gene assay; format: cell-based; summary of the method: as §1
[5] = target: T1, Nucleotide-binding oligomerization domain-containing protein 1 (Homo sapiens); test: Inhibition of NOD1 in human PBMC-derived macrophages assessed as reduction in C12-iE-DAP-stimulated IL6 mRNA expression at 1 uM preincubated for 1 hr followed by C12-iE-DAP stimulation for 90 mins by RT-qPCR analysis
Summary of the method: (§2)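 Human CD14+ monocytes from donor PBMC, differentiated 7 days with M-CSF 20 ng/mL to macrophages; 1.0 × 10^6 cells pretreated 1 h with compound (final 0.1% DMSO), then C12-iE-DAP 500 ng/mL or MDP 5 μg/mL for 90 min. IL-6/TNF-α mRNA by qRT-PCR, normalized to GAPDH; stimulated response set to 100%.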

[6] = target: T1, Nucleotide-binding oligomerization domain-containing protein 1 (Homo sapiens); test: Inhibition of NOD1 in human PBMC-derived macrophages assessed as reduction in C12-iE-DAP-stimulated TNFalpha mRNA expression at 1 uM preincubated for 1 hr followed by C12-iE-DAP stimulation for 90 mins by RT-qPCR analysis; summary of the method: as §2
[7] = target: T1, Nucleotide-binding oligomerization domain-containing protein 1 (Homo sapiens); test: Antagonist activity at human NOD1 expressed in HEK-blue cells assessed as inhibition of C12-iE-DAP-stimulated cell activation at 5 uM preincubated for 3 hrs followed by C12-iE-DAP addition measured after 20 hrs by SEAP reporter gene assay; format: cell-based
[8] = target: T3, Nucleotide-binding oligomerization domain-containing protein 1 (Homo sapiens, UniProt Q9Y239); test: Antagonist activity at human NOD1 expressed in HEK-blue cells assessed as inhibition of C12-iE-DAP-stimulated cell activation preincubated for 3 hrs followed by C12-iE-DAP addition measured after 20 hrs by SEAP reporter gene assay; format: cell-based; summary of the method: as §1
T3 sequence (Q9Y239 whole entry): T1 sequence (whole entry)

[9] = target: T2, Nucleotide-binding oligomerization domain-containing protein 2; test: Antagonist activity at human NOD2 expressed in HEK-Blue cells assessed as inhibition of MDP-stimulated cell activation at 5 uM preincubated for 3 hrs followed by MDP addition measured after 20 hrs by SEAP reporter gene assay; format: cell-based
[10] = target: T2, Nucleotide-binding oligomerization domain-containing protein 2; test: Antagonist activity at human NOD2 expressed in HEK-Blue cells assessed as inhibition of MDP-stimulated cell activation preincubated for 3 hrs followed by MDP addition measured after 20 hrs by SEAP reporter gene assay; format: cell-based; summary of the method: as §1

T2 sequence (Q9HC29 whole entry, the tested form may be a part): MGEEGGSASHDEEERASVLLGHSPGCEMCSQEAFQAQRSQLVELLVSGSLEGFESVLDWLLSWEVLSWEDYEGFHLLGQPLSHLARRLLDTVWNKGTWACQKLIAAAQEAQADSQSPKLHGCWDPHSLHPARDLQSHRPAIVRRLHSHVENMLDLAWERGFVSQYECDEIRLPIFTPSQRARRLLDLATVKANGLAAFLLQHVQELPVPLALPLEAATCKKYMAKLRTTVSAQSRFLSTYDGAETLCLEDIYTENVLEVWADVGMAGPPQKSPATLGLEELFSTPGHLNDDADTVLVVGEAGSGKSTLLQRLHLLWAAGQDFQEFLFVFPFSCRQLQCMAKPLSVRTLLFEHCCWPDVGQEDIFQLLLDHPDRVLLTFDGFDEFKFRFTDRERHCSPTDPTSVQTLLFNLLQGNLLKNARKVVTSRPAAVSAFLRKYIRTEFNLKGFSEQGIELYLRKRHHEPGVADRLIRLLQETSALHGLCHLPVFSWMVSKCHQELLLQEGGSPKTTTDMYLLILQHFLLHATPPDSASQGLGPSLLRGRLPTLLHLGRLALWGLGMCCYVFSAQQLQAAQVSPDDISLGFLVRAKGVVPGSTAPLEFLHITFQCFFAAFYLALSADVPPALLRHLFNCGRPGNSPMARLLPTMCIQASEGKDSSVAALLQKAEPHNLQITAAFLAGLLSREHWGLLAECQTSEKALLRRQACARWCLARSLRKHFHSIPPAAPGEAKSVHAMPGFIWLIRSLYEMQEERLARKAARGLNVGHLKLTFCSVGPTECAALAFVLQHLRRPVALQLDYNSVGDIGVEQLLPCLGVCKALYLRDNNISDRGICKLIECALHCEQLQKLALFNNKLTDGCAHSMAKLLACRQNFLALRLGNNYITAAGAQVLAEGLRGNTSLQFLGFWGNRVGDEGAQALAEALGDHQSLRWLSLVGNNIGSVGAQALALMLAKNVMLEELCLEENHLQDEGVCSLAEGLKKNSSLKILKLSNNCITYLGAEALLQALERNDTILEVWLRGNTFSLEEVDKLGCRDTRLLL

In the case of `CC(=O)O[C@H]1C(=O)[C@@]2(C)[C@H]([C@H](OC(=O)c3ccccc3)[C@]3(O)C[C@H](OC(=O)[C@H](O)[C@@H](NC(=O)c4ccccc4)c4ccccc4)C(C)=C1C3(C)C)[C@]1(OC(C)=O)CO[C@@H]1C[C@@H]2O`, the TGI [1] is reported as “inactive”.

For `COC(=O)CC[C@H]1NC(=O)c2cc(Oc3cccc(N(C)C)c3)c(NC(=O)COCc3ccccc3)cc2NC1=O`, the inhibition [2] was 70.4%, the Activity [3] was “Non-Toxic” and the inhibition [4] was 69.1%.

With `Nc1nc2ccccc2n1S(=O)(=O)c1ccc(Cl)cc1` the inhibition [5] was “Active” and the inhibition [6] was “Active”.

For `CN(C)c1cccc(Oc2cc3c(cc2NC(=O)COCc2ccc(C(F)(F)F)cc2)NC(=O)[C@@H](CCC(=O)N2CCC(F)(F)CC2)NC3=O)c1`, the inhibition [2] was 90.9%, the inhibition [7] was 91.2% and the IC50 [8] was 430 nM. The Activity [3] was “Toxic”, the inhibition [4] was 94.8% and the inhibition [9] was 92.8%. The IC50 [10] was 810 nM.

For `COC(=O)CC[C@H]1NC(=O)c2cc(Oc3cccc(N(C)C)c3)c(NC(=O)COCc3ccc(F)c(F)c3)cc2NC1=O`, the inhibition [2] was 89%, the inhibition [7] was 83.7% and the IC50 [8] was 1160 nM. For the same compound, the inhibition [4] was 91.2%, the inhibition [9] was 83.5% and the IC50 [10] was 1700 nM.

Compound `CN(C)c1cccc(Oc2cc3c(cc2NC(=O)COCc2ccc(C(F)(F)F)cc2)NC(=O)[C@@H](CCC(=O)N2CCC(F)CC2)NC3=O)c1` has an inhibition [2] of 92.6%, an inhibition [7] of 90.2% and an IC50 [8] of 580 nM. For the same compound, the Activity [3] was “Toxic”, the inhibition [4] was 94.7% and the inhibition [9] was 91.7%. For the same compound, the IC50 [10] was 420 nM.

Compound `CN(C)c1cccc(Oc2cc3c(cc2NC(=O)COCc2ccc(Cl)cc2)NC(=O)[C@@H](CCC(=O)N2CCCCC2)NC3=O)c1` has an inhibition [2] of 85.2%, an inhibition [7] of 82.9% and an IC50 [8] of 1060 nM. The inhibition [4] was 96.7%, the inhibition [9] was 91.2% and the IC50 [10] was 900 nM.

`COC(=O)CC[C@H]1NC(=O)c2cc(Oc3cccc(N(C)C)c3)c(NC(=O)COCc3cccc(Br)c3)cc2NC1=O` gave an inhibition [2] of 89.6%, an inhibition [7] of 82.9% and an IC50 [8] of 1330 nM. It also gave an inhibition [4] of 86.7%, an inhibition [9] of 65.9% and an IC50 [10] of 2280 nM.

For `CN(C)c1cccc(Oc2cc3c(cc2NC(=O)COCc2ccccc2)NC(=O)[C@@H](CCC(=O)NC2CC2)NC3=O)c1`, the inhibition [2] was 57.1%, the inhibition [7] was 35.8% and the IC50 [8] was 8620 nM. The inhibition [4] was 57%, the inhibition [9] was 43.7% and the IC50 [10] was 7140 nM.

`COC(=O)CC[C@H]1NC(=O)c2cc(Oc3cccc(N(C)C)c3)c(NC(=O)COCc3ccc(F)cc3)cc2NC1=O` gave an inhibition [2] of 46.4%, an inhibition [7] of 73.7% and an IC50 [8] of 2360 nM. The inhibition [4] was 71.4%, the inhibition [9] was 63.1% and the IC50 [10] was 3100 nM.

For `COC(=O)CC[C@H]1NC(=O)c2cc(Oc3cccc(N(C)C)c3)c(NC(=O)COCc3ccc(C#N)cc3)cc2NC1=O`, the inhibition [2] was 59.6%, the inhibition [7] was 65.4% and the IC50 [8] was 3990 nM. The inhibition [4] was 67.9%, the inhibition [9] was 72.8% and the IC50 [10] was 2510 nM.

For `CCN(CC)C(=O)CC[C@H]1NC(=O)c2cc(Oc3cccc(N(C)C)c3)c(NC(=O)COCc3ccccc3)cc2NC1=O`, the inhibition [2] was 80.8%, the inhibition [7] was 80.5% and the IC50 [8] was 1270 nM. The inhibition [4] was 76.9%, the inhibition [9] was 60.8% and the IC50 [10] was 3410 nM.

For `COC(=O)CC[C@H]1NC(=O)c2cc(Oc3cccc(N(C)C)c3)c(NC(=O)COCc3cccc(Cl)c3)cc2NC1=O`, the inhibition [2] was 81.8%, the inhibition [7] was 76.7% and the IC50 [8] was 1290 nM. For the same compound, the inhibition [4] was 84.1%, the inhibition [9] was 71.5% and the IC50 [10] was 2080 nM.
